Published values gathered from unrelated publications.
Cell line: HepG2
Observed: cell growth or viability

SMILES | method | time | CC50 [µM]
COCC(=O)N1CCC[C@@H](C(=O)NCc2nc(-c3ccccc3)cs2)C1 | ATP luminescence | 96 h | > 50
Cn1nc2c(=O)n(C3CC3)cnc2c1[C@](O)(c1cnc(C(F)(F)F)c(Cl)c1)C(F)(F)F | ATP luminescence | – | > 50
O=C1C(NCCc2c[nH]c3ccccc23)=CC2=NCCc3c[nH]c1c32 | MTT | 72 h | 4
O[C@@H](CN[C@H](COCC1CC1)Cc1ccccc1)c1cc(Cl)cc2c1-c1ccc(Cl)cc1C2 | – | 48 h | 13.8
COCC(=O)N1CCC[C@H](C(=O)NCc2nc(-c3ccc(C#N)cc3)cs2)C1 | ATP luminescence | 96 h | > 50
CC[C@@](N)(c1cnc(C(F)(F)F)c(Cl)c1)c1c2ncn(C3CC3)c(=O)c2nn1C | ATP luminescence | – | > 50
NC1=CC2=NCCc3c[nH]c(c32)C1=O | MTT | 72 h | 0.1
O=C1c2ccccc2-n2c1nc1ccccc1c2=O | ATP luminescence | – | 6 to 9
CCOCC(=O)N1CCC[C@H](C(=O)NCc2nc(-c3ccccc3)cs2)C1 | ATP luminescence | 96 h | > 50
CCCCCCCCNC[C@@H](O)c1cc(Cl)cc2c1-c1ccc(Cl)cc1C2 | – | 48 h | 9
CCOCC(=O)N1CCC[C@H](C(=O)NCc2nc(-c3ccc(C)nc3)cs2)C1 | ATP luminescence | 96 h | > 50
CCCCCCNC[C@@H](O)c1cc(Cl)cc2c1-c1ccc(Cl)cc1C2 | – | 48 h | 6.3
O=C1C(NCCc2ccc(O)cc2)=CC2=NCCc3c[nH]c1c32 | MTT | 72 h | 4
CCCCCCCNC[C@@H](O)c1cc(Cl)cc2c1-c1ccc(Cl)cc1C2 | – | 48 h | 5
O=C1C=C2NCCc3c[nH]c(c32)C1=O | MTT | 72 h | 50
